Columns and labels:
[1] = Selectivity index, ratio of CC50 for HEK293T cells assessed as reduction in cell viability measured after 24 hrs by MTT assay to MIC for Proteus vulgaris ATCC 6380 assessed as bacterial growth inhibition by CLSI protocol based serial microdilution method; type: toxicity; conditions: human, read-out: Selectivity Index
[2] = tested on: Escherichia coli; assay: Antibacterial activity against Escherichia coli ATCC 25922 assessed as bacterial growth inhibition by CLSI protocol based serial microdilution method; type: functional
[3] = Cytotoxicity against HEK293T cells assessed as reduction in cell viability measured after 24 hrs by MTT assay; type: cell-based, HEK-293T; conditions: human
In short: (§1)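 HEK293T or MCF-7 cells in IMDM with 10% FBS, seeded at 20,000 per well and grown overnight. Compounds at […] in fresh medium for 24 h at 37 °C, 5% CO₂. MTT then added for 4 h, precipitate dissolved overnight in SDS-HCl, absorbance read at 570 nm. Viability expressed relative to untreated cells, giving CC₅₀. Duplicate wells, at least two independent repeats.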

[4] = Selectivity index, ratio of CC50 for HEK293T cells assessed as reduction in cell viability measured after 24 hrs by MTT assay to MIC for Citrobacter freundii ATCC 8090 assessed as bacterial growth inhibition by CLSI protocol based serial microdilution method; type: toxicity; conditions: human, read-out: Selectivity Index
[5] = tested on: Citrobacter freundii; assay: Antibacterial activity against Citrobacter freundii ATCC 8090 assessed as concentration required to inhibit visible growth by CLSI protocol based serial microdilution method; type: functional
[6] = Selectivity index, ratio of CC50 for MDCK cells to EC50 for Influenza A virus (A/Puerto Rico/8/34 (H1N1)) infected in MDCK cells; type: toxicity, cell-based; conditions: dog, read-out: Ratio CC50/EC50
In short: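 Ratio of CC₅₀ to EC₅₀, both in MDCK cells, with cytotoxicity run in parallel with the antiviral assay. EC₅₀ is the concentration halving virus production (0.3 log₁₀ EID₅₀ titre drop). It was obtained after 1 h compound pre-incubation, infection, 48 h at 37 °C, and hemagglutination read-out with 1% chicken erythrocytes.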

[7] = Cytotoxicity against MDCK cells assessed as cell death incubated for 48 hrs by MTT assay; type: cell-based, Canis lupus familiaris; conditions: dog
[8] = tested on: Pseudomonas aeruginosa; assay: Antibacterial activity against Pseudomonas aeruginosa ATCC 9027 assessed as bacterial growth inhibition by CLSI protocol based serial microdilution method; type: functional
[9] = Selectivity index, ratio of CC50 for HEK293T cells assessed as reduction in cell viability measured after 24 hrs by MTT assay to MIC for Candida albicans CEMTC 34 assessed as bacterial growth inhibition by CLSI protocol based serial microdilution method; type: toxicity; conditions: human, read-out: Selectivity Index
In short: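 SI = CC₅₀ (HEK293T) / MIC. HEK293T cells were seeded at 20,000/well overnight, then exposed to 10–250 µg/mL in IMDM with 10% FBS for 24 h. MTT was added for 4 h, solubilised with SDS-HCl, and read at 570 nm; duplicates, ≥2 independent runs. MIC came from two-fold dilutions in Sabouraud dextrose broth at ~5 × 10⁵ CFU/mL, 37 °C with shaking, read at 595 nm, in duplicate.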

[10] = tested on: Enterococcus faecalis; assay: Antibacterial activity against Enterococcus faecalis ATCC 51299 assessed as bacterial growth inhibition by CLSI protocol based serial microdilution method; type: functional
[11] = tested on: Pseudomonas aeruginosa; assay: Antibacterial activity against Pseudomonas aeruginosa ATCC 9027 assessed as concentration required to inhibit visible growth by CLSI protocol based serial microdilution method; type: functional
[12] = Selectivity index, ratio of CC50 for HEK293T cells assessed as reduction in cell viability measured after 24 hrs by MTT assay to MIC for Pseudomonas aeruginosa ATCC 9027 assessed as bacterial growth inhibition by CLSI protocol based serial microdilution method; type: toxicity; conditions: human, read-out: Selectivity Index
[13] = tested on: Citrobacter freundii; assay: Antibacterial activity against Citrobacter freundii ATCC 8090 assessed as bacterial growth inhibition by CLSI protocol based serial microdilution method; type: functional
[14] = tested on: Proteus vulgaris; assay: Antibacterial activity against Proteus vulgaris ATCC 6380 assessed as concentration required to inhibit visible growth by CLSI protocol based serial microdilution method; type: functional
[15] = tested on: Escherichia coli; assay: Antibacterial activity against Escherichia coli ATCC 25922 assessed as concentration required to inhibit visible growth by CLSI protocol based serial microdilution method; type: functional
[16] = tested on: Staphylococcus aureus; assay: Antibacterial activity against […] Staphylococcus aureus ATCC 25923 assessed as bacterial growth inhibition by CLSI protocol based serial microdilution method; type: functional
[17] = Selectivity index, ratio of CC50 for HEK293T cells assessed as reduction in cell viability measured after 24 hrs by MTT assay to MIC for Enterococcus faecalis ATCC 51299 assessed as bacterial growth inhibition by CLSI protocol based serial microdilution method; type: toxicity; conditions: human, read-out: Selectivity Index
[18] = Selectivity index, ratio of CC50 for HEK293T cells assessed as reduction in cell viability measured after 24 hrs by MTT assay to MIC for Escherichia coli ATCC 25922 assessed as bacterial growth inhibition by CLSI protocol based serial microdilution method; type: toxicity; conditions: human, read-out: Selectivity Index
[19] = tested on: Candida albicans; assay: Antifungal activity against Candida albicans CEMTC 34 assessed as concentration required to inhibit visible growth by CLSI protocol based serial microdilution method; type: functional
In short: (§2)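 Candida albicans grown in Sabouraud dextrose broth with two-fold serial compound dilutions from water stocks; final inoculum about 5 × 10⁵ CFU/mL. Incubated at 37 °C with orbital shaking (580 rpm). MIC is the lowest concentration preventing growth, by absorbance at 595 nm. MFC is the lowest concentration with no visible growth. Duplicates in two separate experiments.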

[20] = tested on: Candida albicans; assay: Antifungal activity against Candida albicans CEMTC 34 assessed as fungal growth inhibition by CLSI protocol based serial microdilution method; type: functional; in short: as §2
[21] = tested on: Enterococcus faecalis; assay: Antibacterial activity against Enterococcus faecalis ATCC 51299 assessed as concentration required to inhibit visible growth by CLSI protocol based serial microdilution method; type: functional
[22] = tested on: Proteus vulgaris; assay: Antibacterial activity against Proteus vulgaris ATCC 6380 assessed as bacterial growth inhibition by CLSI protocol based serial microdilution method; type: functional
[23] = tested on: Salmonella typhimurium; assay: Antibacterial activity against Salmonella enterica ATCC 14028 assessed as concentration required to inhibit visible growth by CLSI protocol based serial microdilution method; type: functional, Salmonella enterica subsp. enterica serovar Typhimurium
[24] = Cytotoxicity against human MCF7 cells assessed as reduction in cell viability measured after 24 hrs by MTT assay; type: cell-based; in short: as §1
[25] = tested on: Salmonella typhimurium; assay: Antibacterial activity against Salmonella enterica ATCC 14028 assessed as bacterial growth inhibition by CLSI protocol based serial microdilution method; type: functional, Salmonella enterica subsp. enterica serovar Typhimurium
[26] = tested on: Staphylococcus aureus; assay: Antibacterial activity against […] Staphylococcus aureus ATCC 25923 assessed as concentration required to inhibit visible growth by CLSI protocol based serial microdilution method; type: functional
[27] = Selectivity index, ratio of CC50 for HEK293T cells assessed as reduction in cell viability measured after 24 hrs by MTT assay to MIC for Salmonella enterica ATCC 14028 assessed as bacterial growth inhibition by CLSI protocol based serial microdilution method; type: toxicity; conditions: human, read-out: Selectivity Index
[28] = tested on: Influenza A virus; assay: Antiviral activity against Influenza A virus (A/Puerto Rico/8/34 (H1N1) infected in MDCK cells assessed as decrease in viral titer preincubated for 1 hr followed by viral infection and cultivated for 48 hrs followed by supernatant transferred to chicken erythrocyte for 1 hr followed by measuring ability to cause positive hemagglutination; type: functional, organism-based; conditions: A/Puerto Rico/8/1934(H1N1)
In short: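 MDCK monolayers in MEM were pre-incubated with compound for 1 h at 37 °C, then infected with 10-fold virus dilutions (10⁻¹–10⁻⁶) and held 48 h at 37 °C, 5% CO₂. Supernatant was mixed with an equal volume of 1% chicken erythrocytes, 60 min at room temperature. Titre was taken from the highest dilution giving full agglutination (log₁₀ EID₅₀). Triplicate per concentration.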

[29] = Selectivity index, ratio of CC50 for HEK293T cells assessed as reduction in cell viability measured after 24 hrs by MTT assay to MIC for Staphylococcus aureus ATCC 25923 assessed as bacterial growth inhibition by CLSI protocol based serial microdilution method; type: toxicity; conditions: human, read-out: Selectivity Index

SMILES | selectivity ratio at 24 h [1] | MIC [2] [µg/mL] | CC50 at 24 h [3] [µg/mL] | selectivity ratio at 24 h [4] | MBC [5] [µg/mL] | selectivity ratio [6] | CC50 at 48 h [7] [µg/mL] | MIC [8] [µg/mL] | selectivity ratio at 24 h [9] | MIC [10] [µg/mL] | MBC [11] [µg/mL] | selectivity ratio at 24 h [12] | MIC [13] [µg/mL] | MBC [14] [µg/mL] | MBC [15] [µg/mL] | MIC [16] [µg/mL] | selectivity ratio at 24 h [17] | selectivity ratio at 24 h [18] | MFC [19] [µg/mL] | MIC [20] [µg/mL] | other results
CCCCCCCCCCCC[N+]12CC[N+](CCCCC[N+]34CC[N+](CCCCCCCCCCCC)(CC3)CC4)(CC1)CC2 | < 1 | 1.6 | 7.5 | 5 | 3.1 | 4 | 9.7 | 3.1 | 1 | 1.6 | 6.3 | 2 | 1.6 | > 100 | 3.1 | 0.6 | 5 | 5 | 12.5 | 6.3 | MBC [21]: 1.6 µg/mL; MIC [22]: > 100 µg/mL; MBC [23]: 3.1 µg/mL; CC50 at 24 h [24]: 7 µg/mL; MIC [25]: 1.6 µg/mL; MBC [26]: 1.2 µg/mL; selectivity ratio at 24 h [27]: 5; EC50 [28]: 2.4 µg/mL; selectivity ratio at 24 h [29]: 13
CCCCCCCCCCCC[N+]12CC[N+](CC#CC[N+]34CC[N+](CCCCCCCCCCCC)(CC3)CC4)(CC1)CC2 | < 1 | 63 | 22 | 4 | 12 | < 1 | 4 | 3.1 | 2 | 1.6 | 12.5 | 7 | 6.3 | > 100 | 12.5 | 1.6 | 14 | 4 | 12.5 | 12.5 | MBC [21]: 3.1 µg/mL; MIC [22]: 100 µg/mL; MBC [23]: 12.5 µg/mL; CC50 at 24 h [24]: 23 µg/mL; MIC [25]: 6.3 µg/mL; MBC [26]: 3.1 µg/mL; selectivity ratio at 24 h [27]: 4; EC50 [28]: > 3 µg/mL; selectivity ratio at 24 h [29]: 14
CCCCCCCCCCCC[N+]12CC[N+](C/C=C/C[N+]34CC[N+](CCCCCCCCCCCC)(CC3)CC4)(CC1)CC2 | < 1 | 3.1 | 10 | 6 | 3.1 | 3 | 6.8 | 1.6 | < 1 | 1.6 | 3.1 | 6 | 1.6 | > 100 | 3.1 | 1.2 | 6 | 3 | 12.5 | 12.5 | MBC [21]: 1.6 µg/mL; MIC [22]: 100 µg/mL; MBC [23]: 3.1 µg/mL; CC50 at 24 h [24]: 8 µg/mL; MIC [25]: 16 µg/mL; MBC [26]: 1.6 µg/mL; selectivity ratio at 24 h [27]: 6; EC50 [28]: 2.6 µg/mL; selectivity ratio at 24 h [29]: 8

Source: ChEMBL document CHEMBL4715780, “Biological evaluation of tetracationic compounds based on two 1,4-diazabicyclo[2.2.2]octane moieties connected by different linkers” (Bioorg Med Chem, 2016)
